{"source": "ChEMBL document CHEMBL4808175", "about": "(J Med Chem, 2021)", "key": {"[1]": {"molecular_target": "T1, cGMP-specific 3',5'-cyclic phosphodiesterase (Homo sapiens, UniProt O76074)", "test": "Inhibition of recombinant full length GST-tagged PDE5A1 (unknown origin) expressed in baculovirus infected Sf9 insect cells using TAMRA-cGMP as substrate incubated for 1.5 hrs by IMAP-FP assay"}, "[2]": {"molecular_target": "T1, cGMP-specific 3',5'-cyclic phosphodiesterase", "test": "Inhibition of recombinant 6His-tagged PDE5A1 catalytic domain (unknown origin) expressed in Escherichia coli using TAMRA-cGMP or FAM-cAMP as substrate incubated for 1.5 hrs by IMAP-FP assay"}, "[3]": {"molecular_target": "Dual specificity calcium/calmodulin-dependent 3',5'-cyclic nucleotide phosphodiesterase 1A (Homo sapiens, UniProt P54750)", "sequence (P54750 whole entry)": "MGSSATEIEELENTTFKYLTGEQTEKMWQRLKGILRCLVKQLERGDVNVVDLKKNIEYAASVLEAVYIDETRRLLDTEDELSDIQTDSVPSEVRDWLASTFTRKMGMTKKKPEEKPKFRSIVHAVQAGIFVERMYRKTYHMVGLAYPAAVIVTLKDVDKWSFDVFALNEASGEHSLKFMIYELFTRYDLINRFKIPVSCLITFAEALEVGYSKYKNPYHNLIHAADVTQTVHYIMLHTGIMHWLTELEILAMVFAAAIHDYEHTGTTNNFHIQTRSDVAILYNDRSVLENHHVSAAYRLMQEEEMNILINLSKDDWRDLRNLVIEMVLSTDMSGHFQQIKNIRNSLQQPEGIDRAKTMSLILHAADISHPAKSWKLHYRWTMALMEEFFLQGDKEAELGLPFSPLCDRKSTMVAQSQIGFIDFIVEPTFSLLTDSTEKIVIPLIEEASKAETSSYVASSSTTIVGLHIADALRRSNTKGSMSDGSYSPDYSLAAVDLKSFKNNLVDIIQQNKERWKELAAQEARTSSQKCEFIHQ", "test": "Inhibition of recombinant full length GST-tagged PDE1A (unknown origin) expressed in baculovirus infected Sf9 insect cells using FAM-cAMP as substrate incubated for 1.5 hrs by IMAP-FP assay", "how_it_was_run": "(§1)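 PDE enzymes incubated with compound or vehicle and 50 nM TAMRA-cGMP or FAM-cAMP substrate for 1.5 h at 30 °C. Activity read by IMAP fluorescence polarization. IC50 from 10 concentrations, at least two replicates each, fitted by four-parameter logistic. Dose–response repeated at least twice; mean of at least two experiments.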"}, "[4]": {"molecular_target": "cGMP-dependent 3',5'-cyclic phosphodiesterase (Homo sapiens, UniProt O00408)", "test": "Inhibition of recombinant full length GST-tagged PDE2A (unknown origin) expressed in baculovirus infected Sf9 insect cells using TAMRA-cGMP as substrate incubated for 1.5 hrs by IMAP-FP assay", "how_it_was_run": "as §1"}, "[5]": {"molecular_target": "Cone cGMP-specific 3',5'-cyclic phosphodiesterase subunit alpha' (Homo sapiens, UniProt P51160)", "sequence (P51160 whole entry)": "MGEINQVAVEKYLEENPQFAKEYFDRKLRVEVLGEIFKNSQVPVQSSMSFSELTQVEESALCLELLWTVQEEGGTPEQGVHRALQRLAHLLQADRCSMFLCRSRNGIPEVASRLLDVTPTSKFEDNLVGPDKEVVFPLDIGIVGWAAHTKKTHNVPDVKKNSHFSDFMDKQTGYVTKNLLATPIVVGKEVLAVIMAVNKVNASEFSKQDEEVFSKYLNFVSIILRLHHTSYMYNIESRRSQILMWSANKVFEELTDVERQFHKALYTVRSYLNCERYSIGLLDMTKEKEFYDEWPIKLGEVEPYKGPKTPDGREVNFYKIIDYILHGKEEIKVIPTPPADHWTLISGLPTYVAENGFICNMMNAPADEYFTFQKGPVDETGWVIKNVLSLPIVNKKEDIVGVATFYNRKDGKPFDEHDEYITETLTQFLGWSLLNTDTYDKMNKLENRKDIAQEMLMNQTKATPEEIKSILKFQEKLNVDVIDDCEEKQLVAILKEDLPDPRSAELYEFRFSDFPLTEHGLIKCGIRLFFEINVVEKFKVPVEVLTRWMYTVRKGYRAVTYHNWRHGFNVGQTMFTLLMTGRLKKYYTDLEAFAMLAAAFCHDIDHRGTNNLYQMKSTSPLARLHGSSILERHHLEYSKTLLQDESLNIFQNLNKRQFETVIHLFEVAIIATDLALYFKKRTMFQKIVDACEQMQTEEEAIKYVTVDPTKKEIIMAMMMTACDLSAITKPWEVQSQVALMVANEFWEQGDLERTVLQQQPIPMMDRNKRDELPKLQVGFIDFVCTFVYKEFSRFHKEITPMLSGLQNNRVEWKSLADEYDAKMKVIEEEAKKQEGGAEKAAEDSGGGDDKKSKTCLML", "test": "Inhibition of recombinant full length GST-tagged PDE6C (unknown origin) expressed in baculovirus infected Sf9 insect cells using TAMRA-cGMP as substrate incubated for 1.5 hrs by IMAP-FP assay", "how_it_was_run": "as §1"}, "[6]": {"molecular_target": "High affinity 3',5'-cyclic-AMP phosphodiesterase 7A (Homo sapiens, UniProt Q13946)", "sequence (Q13946 whole entry)": "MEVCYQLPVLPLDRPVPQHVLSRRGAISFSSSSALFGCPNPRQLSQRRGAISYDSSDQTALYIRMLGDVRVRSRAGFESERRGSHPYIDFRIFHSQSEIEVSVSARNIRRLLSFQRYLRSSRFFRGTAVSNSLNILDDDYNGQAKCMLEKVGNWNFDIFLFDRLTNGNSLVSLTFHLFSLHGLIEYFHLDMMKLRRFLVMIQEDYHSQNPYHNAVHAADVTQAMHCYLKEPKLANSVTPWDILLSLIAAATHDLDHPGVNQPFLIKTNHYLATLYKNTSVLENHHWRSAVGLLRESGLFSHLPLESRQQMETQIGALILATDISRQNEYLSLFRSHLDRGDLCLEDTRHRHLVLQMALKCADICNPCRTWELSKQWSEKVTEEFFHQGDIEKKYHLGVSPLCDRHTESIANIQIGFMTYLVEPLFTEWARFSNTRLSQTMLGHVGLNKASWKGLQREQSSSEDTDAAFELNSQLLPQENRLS", "test": "Inhibition of recombinant GST-tagged PDE7A (122 to end residues) (unknown origin) expressed in baculovirus infected Sf9 insect cells using FAM-cAMP as substrate incubated for 1.5 hrs by IMAP-FP assay", "how_it_was_run": "as §1"}, "[7]": {"molecular_target": "High affinity cAMP-specific and IBMX-insensitive 3',5'-cyclic phosphodiesterase 8A (Homo sapiens, UniProt O60658)", "sequence (O60658 whole entry)": "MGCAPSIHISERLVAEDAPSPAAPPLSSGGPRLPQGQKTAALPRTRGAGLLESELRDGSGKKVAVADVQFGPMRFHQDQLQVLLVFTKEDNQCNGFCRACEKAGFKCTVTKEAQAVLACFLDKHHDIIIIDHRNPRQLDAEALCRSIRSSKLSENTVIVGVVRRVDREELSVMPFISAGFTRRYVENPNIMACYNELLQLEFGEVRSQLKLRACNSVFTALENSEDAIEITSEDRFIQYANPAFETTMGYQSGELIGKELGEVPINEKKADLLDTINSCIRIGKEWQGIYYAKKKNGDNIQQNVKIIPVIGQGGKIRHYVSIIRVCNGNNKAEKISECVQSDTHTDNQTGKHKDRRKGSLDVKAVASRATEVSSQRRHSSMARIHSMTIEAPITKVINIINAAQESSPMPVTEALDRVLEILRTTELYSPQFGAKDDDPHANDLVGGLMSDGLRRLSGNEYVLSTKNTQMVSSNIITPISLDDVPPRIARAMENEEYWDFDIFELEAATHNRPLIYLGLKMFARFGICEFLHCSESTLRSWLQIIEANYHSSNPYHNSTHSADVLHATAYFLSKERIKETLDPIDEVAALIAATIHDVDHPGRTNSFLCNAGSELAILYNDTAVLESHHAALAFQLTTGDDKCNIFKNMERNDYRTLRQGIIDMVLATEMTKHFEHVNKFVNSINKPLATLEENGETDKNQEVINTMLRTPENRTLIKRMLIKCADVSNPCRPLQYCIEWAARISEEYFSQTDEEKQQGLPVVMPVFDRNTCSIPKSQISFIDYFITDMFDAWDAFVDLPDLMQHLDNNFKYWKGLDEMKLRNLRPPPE", "test": "Inhibition of recombinant GST-tagged full length PDE8A1 (unknown origin) expressed in baculovirus infected Sf9 insect cells using FAM-cAMP as substrate incubated for 1.5 hrs by IMAP-FP assay", "how_it_was_run": "as §1"}, "[8]": {"molecular_target": "T2, cAMP and cAMP-inhibited cGMP 3',5'-cyclic phosphodiesterase 10A (Homo sapiens, UniProt Q9Y233)", "T2 sequence (Q9Y233 whole entry)": "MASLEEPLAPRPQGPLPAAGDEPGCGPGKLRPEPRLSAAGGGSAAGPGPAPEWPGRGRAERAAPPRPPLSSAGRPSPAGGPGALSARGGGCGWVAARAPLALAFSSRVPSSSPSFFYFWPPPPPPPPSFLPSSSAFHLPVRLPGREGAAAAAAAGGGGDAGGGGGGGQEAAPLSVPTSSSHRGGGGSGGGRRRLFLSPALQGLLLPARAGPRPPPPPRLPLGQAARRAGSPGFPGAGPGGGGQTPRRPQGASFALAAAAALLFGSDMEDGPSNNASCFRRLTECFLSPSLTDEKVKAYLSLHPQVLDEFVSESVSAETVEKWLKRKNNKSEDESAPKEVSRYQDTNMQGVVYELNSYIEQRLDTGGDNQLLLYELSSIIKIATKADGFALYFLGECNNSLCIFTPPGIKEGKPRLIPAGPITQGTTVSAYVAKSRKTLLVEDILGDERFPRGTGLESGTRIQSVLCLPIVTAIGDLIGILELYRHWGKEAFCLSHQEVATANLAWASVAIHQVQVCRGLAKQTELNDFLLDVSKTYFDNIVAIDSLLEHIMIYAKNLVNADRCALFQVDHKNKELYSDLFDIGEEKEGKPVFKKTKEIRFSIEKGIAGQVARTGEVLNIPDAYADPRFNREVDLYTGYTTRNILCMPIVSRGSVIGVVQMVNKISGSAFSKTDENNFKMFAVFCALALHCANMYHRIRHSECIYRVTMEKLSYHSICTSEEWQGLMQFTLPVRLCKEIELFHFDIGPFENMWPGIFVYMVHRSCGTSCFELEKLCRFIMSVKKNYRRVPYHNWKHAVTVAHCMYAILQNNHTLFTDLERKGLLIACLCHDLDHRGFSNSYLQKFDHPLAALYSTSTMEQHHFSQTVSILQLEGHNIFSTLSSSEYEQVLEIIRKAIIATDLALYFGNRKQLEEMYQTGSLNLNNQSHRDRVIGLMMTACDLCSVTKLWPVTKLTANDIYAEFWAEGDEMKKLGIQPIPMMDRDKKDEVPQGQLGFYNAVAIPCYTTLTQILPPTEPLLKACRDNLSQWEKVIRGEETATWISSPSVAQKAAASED", "test": "Inhibition of recombinant GST-tagged full length PDE10A2 (unknown origin) expressed in baculovirus infected Sf9 insect cells using FAM-cAMP as substrate incubated for 1.5 hrs by IMAP-FP assay", "how_it_was_run": "as §1"}, "[9]": {"molecular_target": "T2, cAMP and cAMP-inhibited cGMP 3',5'-cyclic phosphodiesterase 10A", "test": "Inhibition of recombinant GST-tagged full length PDE10A2 (unknown origin) expressed in baculovirus infected Sf9 insect cells using TAMRA-cGMP as substrate incubated for 1.5 hrs by IMAP-FP assay", "how_it_was_run": "as §1"}, "[10]": {"molecular_target": "T3, Dual 3',5'-cyclic-AMP and -GMP phosphodiesterase 11A (Homo sapiens, UniProt Q9HCR9)", "T3 sequence (Q9HCR9 whole entry)": "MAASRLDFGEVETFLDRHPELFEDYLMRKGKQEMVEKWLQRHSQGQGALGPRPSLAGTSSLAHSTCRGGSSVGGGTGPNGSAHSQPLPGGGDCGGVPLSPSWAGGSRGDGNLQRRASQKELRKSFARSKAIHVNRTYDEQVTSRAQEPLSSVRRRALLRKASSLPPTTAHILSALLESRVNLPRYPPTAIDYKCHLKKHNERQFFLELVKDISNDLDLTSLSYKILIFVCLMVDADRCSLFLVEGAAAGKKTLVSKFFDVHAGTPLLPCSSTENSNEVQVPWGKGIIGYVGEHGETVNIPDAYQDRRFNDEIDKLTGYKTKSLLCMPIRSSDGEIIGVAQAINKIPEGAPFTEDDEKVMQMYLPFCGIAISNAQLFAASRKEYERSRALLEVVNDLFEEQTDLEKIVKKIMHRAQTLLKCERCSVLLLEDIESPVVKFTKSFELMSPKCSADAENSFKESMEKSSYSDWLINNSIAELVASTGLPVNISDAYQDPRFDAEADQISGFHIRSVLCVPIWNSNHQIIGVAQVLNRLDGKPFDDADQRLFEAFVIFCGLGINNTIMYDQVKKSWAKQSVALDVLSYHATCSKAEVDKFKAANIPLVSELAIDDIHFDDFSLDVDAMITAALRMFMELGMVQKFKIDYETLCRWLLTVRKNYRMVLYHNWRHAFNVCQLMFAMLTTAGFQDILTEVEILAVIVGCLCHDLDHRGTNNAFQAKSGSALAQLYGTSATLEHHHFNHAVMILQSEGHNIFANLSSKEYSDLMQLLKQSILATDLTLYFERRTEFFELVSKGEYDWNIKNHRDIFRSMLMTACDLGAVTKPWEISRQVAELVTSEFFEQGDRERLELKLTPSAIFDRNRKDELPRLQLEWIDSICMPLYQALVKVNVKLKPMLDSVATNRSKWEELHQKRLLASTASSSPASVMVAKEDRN", "test": "Inhibition of recombinant GST-tagged full length PDE11A4 (unknown origin) expressed in baculovirus infected Sf9 insect cells using FAM-cAMP as substrate incubated for 1.5 hrs by IMAP-FP assay", "how_it_was_run": "as §1"}, "[11]": {"molecular_target": "T3, Dual 3',5'-cyclic-AMP and -GMP phosphodiesterase 11A", "test": "Inhibition of recombinant GST-tagged full length PDE11A4 (unknown origin) expressed in baculovirus infected Sf9 insect cells using TAMRA-cGMP as substrate incubated for 1.5 hrs by IMAP-FP assay", "how_it_was_run": "as §1"}, "Homo sapiens [12]": {"organism": "Homo sapiens", "test": "Selectivity ratio of IC50 for recombinant full length GST-tagged PDE6C (unknown origin) expressed in baculovirus infected Sf9 insect cells to IC50 for recombinant full length GST-tagged PDE5A1 (unknown origin) expressed in baculovirus infected Sf9 insect cells using TAMRA-cGMP as substrate incubated for 1.5 hrs by IMAP-FP assay using TAMRA-cGMP as substrate incubated for 1.5 hrs by IMAP-FP assay"}, "Homo sapiens [13]": {"organism": "Homo sapiens", "test": "Selectivity ratio of IC50 for recombinant GST-tagged full length PDE11A4 (unknown origin) expressed in baculovirus infected Sf9 insect cells to IC50 for recombinant full length GST-tagged PDE5A1 (unknown origin) expressed in baculovirus infected Sf9 insect cells using TAMRA-cGMP as substrate incubated for 1.5 hrs by IMAP-FP assay using TAMRA-cGMP as substrate incubated for 1.5 hrs by IMAP-FP assay"}, "[14]": {"molecular_target": "T1, cGMP-specific 3',5'-cyclic phosphodiesterase", "test": "Competitive inhibition of recombinant 6His-tagged PDE5A1 catalytic domain (unknown origin) expressed in Escherichia coli assessed as increase in apparent Km up to 40 nM using varying levels TAMRA-cGMP or FAM-cAMP as substrate", "details": "dose nM <=40"}, "[15]": {"molecular_target": "T1, cGMP-specific 3',5'-cyclic phosphodiesterase", "test": "Inhibition of PDE5A in HEK293 cells stably transfected with cGMP biosensor assessed as increase in SNP-induced intracellular cGMP level measured after 90 mins by luminescence assay", "type": "cell-based"}, "[16]": {"test": "Protein binding in human plasma assessed as bound fraction by HPLC-MS/MS analysis", "type": "ADME, cell-free", "details": "read-out: PPB (converted)", "how_it_was_run": "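Human plasma spiked with compound at 10 μM, 1% DMSO final. Dialyzed against PBS pH 7.4 for 4 h at 37 °C. Both compartments diluted, acetonitrile-precipitated and quantified by HPLC-MS/MS. An undialyzed spiked control served for recovery; duplicates.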"}, "[17]": {"test": "Tmax in C57BL/6N mouse at 150 mg/kg, po administered as single dose measured up to 8 hrs by LC-MS/MS analysis", "type": "ADME, organism-based", "details": "in vivo"}, "[18]": {"test": "Cmax in C57BL/6N mouse at 150 mg/kg, po administered as single dose measured up to 8 hrs by LC-MS/MS analysis", "type": "ADME, organism-based", "design": "route oral, dose 150 mg/kg, time <=8", "details": "in vivo"}, "[19]": {"test": "AUC (0 to 8 hrs) in C57BL/6N mouse at 150 mg/kg, po administered as single dose measured up to 8 hrs by LC-MS/MS analysis", "type": "ADME, organism-based", "design": "route oral, dose 150 mg/kg, time <=8", "details": "in vivo"}, "[20]": {"test": "Observed volume of distribution in C57BL/6N mouse at 150 mg/kg, po administered as single dose measured up to 8 hrs by LC-MS/MS analysis", "type": "ADME, organism-based", "details": "in vivo"}, "[21]": {"test": "Toxicity in athymic nude-Foxn1nu mouse assessed as drug tolerance at 50 to 150 mg/kg, po bid for 28 days", "type": "organism-based", "details": "in vivo, 672 h, dose 50-150 mg/kg, time 28 day", "how_it_was_run": "(§2)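 Female athymic nude-Foxn1nu mice, 8–9 weeks, 18–24 g, n=4 per group. Oral gavage at 50, 100 or 150 mg/kg twice daily, or vehicle, for 28 days. Formulation ethanol/water/Maalox (7:3:90, v/v/v). Toxicity signs monitored daily. Body weight recorded daily in week 1, then twice weekly, as percent change from starting weight.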"}, "[22]": {"test": "Toxicity in athymic nude-Foxn1nu mouse at 50 to 150 mg/kg, po bid for 28 days", "type": "organism-based", "details": "in vivo, 672 h, dose 50-150 mg/kg, time 28 day", "how_it_was_run": "as §2"}, "[23]": {"test": "Toxicity in athymic nude-Foxn1nu mouse assessed as effect on liver at 50 to 150 mg/kg, po bid for 28 days", "type": "organism-based", "details": "in vivo, 672 h, dose 50-150 mg/kg, time 28 day"}, "[24]": {"test": "Toxicity in athymic nude-Foxn1nu mouse assessed as effect on spleen at 50 to 150 mg/kg, po bid for 28 days", "type": "organism-based", "details": "in vivo, 672 h, dose 50-150 mg/kg, time 28 day"}, "[25]": {"test": "Toxicity in athymic nude-Foxn1nu mouse assessed as effect on kidney at 50 to 150 mg/kg, po bid for 28 days", "type": "organism-based", "details": "in vivo, 672 h, dose 50-150 mg/kg, time 28 day"}}, "note": "pEC50, pIC50: −log10 of the molar value. Active and inactive are the calls of the source. No cut-off for these calls is given here."}
{"smiles": "COc1c(F)cc(C2CC(C(C)(C)C)=NN2c2ccc(C(=O)N3CCN(C)CC3)cc2)cc1F", "note": "(stereo not given)", "values": [{"measurement": "pIC50", "setting": "[1]", "value": 9.00}, {"measurement": "pIC50", "setting": "[2]", "value": "< 6.00"}, {"measurement": "pIC50", "setting": "[3]", "value": "< 5.00"}, {"measurement": "pIC50", "setting": "[4]", "value": "< 5.00"}, {"measurement": "pIC50", "setting": "[5]", "value": "< 5.00"}, {"measurement": "pIC50", "setting": "[6]", "value": "< 5.00"}, {"measurement": "pIC50", "setting": "[7]", "value": "< 5.00"}, {"measurement": "pIC50", "setting": "[8]", "value": "< 5.00"}, {"measurement": "pIC50", "setting": "[9]", "value": "< 5.00"}, {"measurement": "pIC50", "setting": "[10]", "value": "< 5.00"}, {"measurement": "pIC50", "setting": "[11]", "value": "< 5.00"}, {"measurement": "Ratio IC50", "setting": "Homo sapiens [12]", "value": "> 10000"}, {"measurement": "Ratio IC50", "setting": "Homo sapiens [13]", "value": "> 10000"}, {"measurement": "inhibition", "setting": "[14]", "value": "Active"}, {"measurement": "pEC50", "setting": "[15]", "value": 5.17}, {"measurement": "fraction unbound", "setting": "[16]", "value": 0.02}, {"measurement": "Tmax", "setting": "[17]", "value": 2, "unit": "h"}, {"measurement": "Cmax", "setting": "[18]", "value": 4000, "unit": "ng/mL"}, {"measurement": "AUC(0-t)", "setting": "[19]", "value": 14100, "unit": "ng·h/mL"}, {"measurement": "Vd", "setting": "[20]", "value": 625, "unit": "mL"}, {"measurement": "Activity", "setting": "[21]", "value": "Non-Toxic"}, {"measurement": "Activity", "setting": "[22]", "value": "Non-Toxic"}, {"measurement": "Activity", "setting": "[23]", "value": "Non-Toxic"}, {"measurement": "Activity", "setting": "[24]", "value": "Non-Toxic"}, {"measurement": "Activity", "setting": "[25]", "value": "Non-Toxic"}]}
